ChEMBL document CHEMBL1165947, “Synthesis and antitumor activity of 2,5-bis(3'-indolyl)-furans and 3,5-bis(3'-indolyl)-isoxazoles, nortopsentin analogues” (Bioorg Med Chem, 2010)
≈ marks a conversion by molar mass, not a printed value.

Tests used:
786-0 = test: Growth inhibition of human 786-0 cells; type: functional
A498 = test: Growth inhibition of human A498 cells; type: functional
ACHN = test: Growth inhibition of human ACHN cells; type: functional
CAKI-1 = test: Growth inhibition of human Caki1 cells; type: functional
RXF 393 = test: Growth inhibition of human RXF393 cells; type: functional
How it was run: (§1)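 Values come from the NCI in vitro disease-oriented human tumor cell screen. GI50 is the concentration giving 50% growth inhibition of tumor cells; pGI50 is its −log molar form.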

SN12C = test: Growth inhibition of human SN12C cells; type: functional; how it was run: as §1
TK-10 = test: Growth inhibition of human TK10 cells; type: functional; how it was run: as §1
UO-31 = test: Growth inhibition of human UO31 cells; type: functional; how it was run: as §1
DU-145 [1] = test: Growth inhibition of human DU145 cells; type: functional
MCF7 [2] = test: Growth inhibition of human MCF7 cells; type: functional; how it was run: as §1
MDA-MB-231 = test: Growth inhibition of human MDA-MB-231 cells; type: functional; how it was run: as §1
[3] = Growth inhibition of human Hs 578T cells; type: functional
T47D = test: Growth inhibition of human T47D cells; type: functional; how it was run: as §1
[4] = Cytotoxicity against human BXF 1218L cells after 4 days by modified propidium iodide staining-based fluorescence assay; type: functional, cell-based; conditions: 96 h
How it was run: (§2)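 Cells cultured in RPMI 1640 with 10% fetal calf serum and 0.1 mg/mL gentamicin at 37 °C, 5% CO2. Cells from exponential cultures were trypsinized and plated at 4.000-20.000 cells/well by line. After 24 h recovery, compounds were added at five log-spaced concentrations (highest 100 μg/mL) for 4 days. Proliferation was read as DNA content with aqueous propidium iodide (7 μg/ml), fluorescence ex 530/em 620 nm. Points were run in triplicate.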

T-24 = test: Cytotoxicity against human T24 cells after 4 days by modified propidium iodide staining-based fluorescence assay; type: functional, cell-based; conditions: T-24, 96 h; how it was run: as §2
SF-268 = test: Cytotoxicity against human SF268 cells after 4 days by modified propidium iodide staining-based fluorescence assay; type: functional, cell-based; conditions: SF-268, 96 h; how it was run: as §2
HCT-116 = test: Cytotoxicity against human HCT116 cells after 4 days by modified propidium iodide staining-based fluorescence assay; type: functional, cell-based; conditions: HCT-116, 96 h; how it was run: as §2
HT-29 = test: Cytotoxicity against human HT-29 cells after 4 days by modified propidium iodide staining-based fluorescence assay; type: functional, cell-based; conditions: HT-29, 96 h; how it was run: as §2
[5] = Cytotoxicity against human GXF251L cells after 4 days by modified propidium iodide staining-based fluorescence assay; type: functional, cell-based; conditions: GXF 251L, 96 h; how it was run: as §2
[6] = Cytotoxicity against human LXFL 1121L cells after 4 days by modified propidium iodide staining-based fluorescence assay; type: functional, cell-based; conditions: 96 h; how it was run: as §2
[7] = Cytotoxicity against human LXFA 289L cells after 4 days by modified propidium iodide staining-based fluorescence assay; type: functional, cell-based; conditions: 96 h; how it was run: as §2
[8] = Cytotoxicity against human LXFA 526L cells after 4 days by modified propidium iodide staining-based fluorescence assay; type: functional, cell-based; conditions: 96 h; how it was run: as §2
A549 = test: Cytotoxicity against human A549 cells after 4 days by modified propidium iodide staining-based fluorescence assay; type: functional, cell-based; conditions: A549, 96 h; how it was run: as §2
[9] = Cytotoxicity against human LXFA 629L cells after 4 days by modified propidium iodide staining-based fluorescence assay; type: functional, cell-based; conditions: 96 h; how it was run: as §2
NCI-H460 = test: Cytotoxicity against human H460 cells after 4 days by modified propidium iodide staining-based fluorescence assay; type: functional, cell-based; conditions: NCI-H460, 96 h; how it was run: as §2
[10] = Cytotoxicity against human MAXF 401NL cells after 4 days by modified propidium iodide staining-based fluorescence assay; type: functional, cell-based; conditions: 96 h; how it was run: as §2
MCF7 [11] = test: Cytotoxicity against human MCF7 cells after 4 days by modified propidium iodide staining-based fluorescence assay; type: functional, cell-based; conditions: MCF7, 96 h; how it was run: as §2
[12] = Cytotoxicity against human MEXF 276L cells after 4 days by modified propidium iodide staining-based fluorescence assay; type: functional, cell-based; conditions: MEXF276L, 96 h; how it was run: as §2
[13] = Cytotoxicity against human MEXF 462NL cells after 4 days by modified propidium iodide staining-based fluorescence assay; type: functional, cell-based; conditions: 96 h; how it was run: as §2
[14] = Cytotoxicity against human MEXF 520L cells after 4 days by modified propidium iodide staining-based fluorescence assay; type: functional, cell-based; conditions: 96 h; how it was run: as §2
[15] = Cytotoxicity against human 899L cells after 4 days by modified propidium iodide staining-based fluorescence assay; type: functional, cell-based; conditions: 96 h; how it was run: as §2
OVCAR-3 = test: Cytotoxicity against human OVCAR-3 cells after 4 days by modified propidium iodide staining-based fluorescence assay; type: functional, cell-based; conditions: OVCAR-3, 96 h; how it was run: as §2
[16] = Cytotoxicity against human 1657L cells after 4 days by modified propidium iodide staining-based fluorescence assay; type: functional, cell-based; conditions: 96 h; how it was run: as §2
PANC-1 = test: Cytotoxicity against human PANC1 cells after 4 days by modified propidium iodide staining-based fluorescence assay; type: functional, cell-based; conditions: PANC-1, 96 h; how it was run: as §2
CWR22R = test: Cytotoxicity against human 22Rv1 cells after 4 days by modified propidium iodide staining-based fluorescence assay; type: functional, cell-based; conditions: 22Rv1, 96 h; how it was run: as §2
DU-145 [17] = test: Cytotoxicity against human DU145 cells after 4 days by modified propidium iodide staining-based fluorescence assay; type: functional, cell-based; conditions: DU-145, 96 h; how it was run: as §2
LNCaP = test: Cytotoxicity against human LNCAP cells after 4 days by modified propidium iodide staining-based fluorescence assay; type: functional, cell-based; conditions: 96 h; how it was run: as §2
[18] = Cytotoxicity against human PC3M cells after 4 days by modified propidium iodide staining-based fluorescence assay; type: functional, cell-based; conditions: PC-3M, 96 h; how it was run: as §2
[19] = Cytotoxicity against human 1752L cells after 4 days by modified propidium iodide staining-based fluorescence assay; type: functional, cell-based; conditions: 96 h; how it was run: as §2
[20] = Cytotoxicity against human 1781L cells after 4 days by modified propidium iodide staining-based fluorescence assay; type: functional, cell-based; conditions: 96 h; how it was run: as §2
[21] = Cytotoxicity against human RXF 486L cells after 4 days by modified propidium iodide staining-based fluorescence assay; type: functional, cell-based; conditions: 96 h; how it was run: as §2
[22] = Cytotoxicity against human UXF 1138L cells after 4 days by modified propidium iodide staining-based fluorescence assay; type: functional, cell-based; conditions: 96 h; how it was run: as §2

Compound: COc1ccc2c(c1)c(-c1ccc(-c3cn(C)c4ccc(OC)cc34)o1)cn2C
- GI50 (786-0): > 100 µM
- GI50 (A498): > 100 µM
- GI50 (ACHN): 3.74 µM
- GI50 (CAKI-1): 17.1 µM
- GI50 (RXF 393): 10.4 µM
- GI50 (SN12C): 21.6 µM
- GI50 (TK-10): 11 µM
- GI50 (UO-31): 3.6 µM
- GI50 (DU-145 [1]): > 100 µM
- GI50 (MCF7 [2]): 17.3 µM
- GI50 (MDA-MB-231): 4.2 µM
- GI50 [3]: 5.11 µM
- GI50 (T47D): 2.72 µM
- IC50 [4]: 15.7 µg/mL (≈ 40.6 µM)
- IC50 (T-24): > 100 µg/mL
- IC50 (SF-268): 35.1 µg/mL (≈ 90.8 µM)
- IC50 (HCT-116): 50.4 µg/mL (≈ 130 µM)
- IC50 (HT-29): > 100 µg/mL
- IC50 [5]: 3.8 µg/mL (≈ 9.83 µM)
- IC50 [6]: 43.4 µg/mL (≈ 112 µM)
- IC50 [7]: > 100 µg/mL
- IC50 [8]: 5.8 µg/mL (≈ 15 µM)
- IC50 (A549): 9.6 µg/mL (≈ 24.8 µM)
- IC50 [9]: 4.1 µg/mL (≈ 10.6 µM)
- IC50 (NCI-H460): 22.2 µg/mL (≈ 57.4 µM)
- IC50 [10]: 8.1 µg/mL (≈ 21 µM)
- IC50 (MCF7 [11]): 6.2 µg/mL (≈ 16 µM)
- IC50 [12]: 3.8 µg/mL (≈ 9.83 µM)
- IC50 [13]: 12.5 µg/mL (≈ 32.3 µM)
- IC50 [14]: 6.4 µg/mL (≈ 16.6 µM)
- IC50 [15]: > 100 µg/mL
- IC50 (OVCAR-3): 4.2 µg/mL (≈ 10.9 µM)
- IC50 [16]: > 100 µg/mL
- IC50 (PANC-1): 6.4 µg/mL (≈ 16.6 µM)
- IC50 (CWR22R): 33.7 µg/mL (≈ 87.2 µM)
- IC50 (DU-145 [17]): > 100 µg/mL
- IC50 (LNCaP): 28.2 µg/mL (≈ 73 µM)
- IC50 [18]: 4.1 µg/mL (≈ 10.6 µM)
- IC50 [19]: 77.4 µg/mL (≈ 200 µM)
- IC50 [20]: 22 µg/mL (≈ 56.9 µM)
- IC50 [21]: > 100 µg/mL
- IC50 [22]: 13.7 µg/mL (≈ 35.5 µM)
